Active and inactive are the calls of the source. No cut-off for these calls is given here.
Assays:
[1] = species on record: Mus musculus; assay: Inhibition of TPA-induced skin tumor promotion in ICR mouse assessed as incidence of skin papilloma at 85 nmol after 20 weeks; format: functional; settings: values are per cent of control
In short: (§1)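 Specific pathogen-free ICR mice, 15 per group, were initiated with DMBA and promoted with TPA, with or without 85 nmol compound. Papilloma incidence and mean papillomas per mouse were recorded up to 20 weeks of promotion. Groups were compared by Student's t-test.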

[2] = species on record: Mus musculus; assay: Inhibition of TPA-induced skin tumor promotion in ICR mouse assessed as reduction in number of skin papillomas at 85 nmol; format: functional, organism-based; in short: as §1
[3] = system: Human gammaherpesvirus 4; assay: Inhibition of TPA-induced Epstein-Barr virus early antigen activation in Raji cells after 48 hrs; format: functional, organism-based; settings: human gammaherpesvirus 4, Raji
[4] = system: Raji; assay: Cell viability of Raji cells at 320 nM; format: functional, Homo sapiens
[5] = Scavenging activity against NO generation in human Chang liver cells assessed as inhibition of NOR1-activation at 350 nM relative to NOR1; format: functional
[6] = species on record: Mus musculus; assay: Inhibition of TPA-induced skin tumor promotion in ICR mouse assessed as incidence of skin papilloma at 85 nmol after 10 weeks; format: functional; in short: as §1
[7] = system: Human gammaherpesvirus 4; assay: Inhibition of TPA-induced Epstein-Barr virus early antigen activation assessed as EBV-EA induction in Raji cells at 32 nM after 48 hrs relative to TPA; values are per cent of control; settings: human gammaherpesvirus 4, Raji
[8] = system: Human gammaherpesvirus 4; assay: Inhibition of TPA-induced Epstein-Barr virus early antigen activation assessed as EBV-EA induction in Raji cells at 320 nM after 48 hrs relative to TPA; values are per cent of control; settings: human gammaherpesvirus 4, Raji
[9] = system: Human gammaherpesvirus 4; assay: Inhibition of TPA-induced Epstein-Barr virus early antigen activation assessed as EBV-EA induction in Raji cells at 3.2 nM after 48 hrs relative to TPA; values are per cent of control; settings: human gammaherpesvirus 4, Raji
[10] = system: Human gammaherpesvirus 4; assay: Inhibition of TPA-induced Epstein-Barr virus early antigen activation assessed as EBV-EA induction in Raji cells at 0.32 nM after 48 hrs relative to TPA; values are per cent of control; settings: human gammaherpesvirus 4, Raji

COCC(O)(CC[C@@H](C)[C@H]1CC[C@@]2(C)[C@@H]3CC[C@H]4C(C)(C)[C@@H](O)CC[C@@]45C[C@@]35CC[C@]12C)C(C)C (stereo partly drawn)
response, % of control [1]: 87%
Activity [2]: Active
IC50 [3]: 6.7 nM
Activity [4]: 70%
Activity [5]: 2.1
Papilloma incidence % [6]: 27%
level, % of control at 0.032 µM [7]: 15.2%
level, % of control at 0.32 µM [8]: 0%
level, % of control at 0.0032 µM [9]: 65.4%
level, % of control at 0.00032 µM [10]: 83.1%

CC(C)C(O)(CO)CC[C@@H](C)[C@H]1CC[C@@]2(C)[C@@H]3CC[C@H]4C(C)(C)[C@@H](O)CC[C@@]45C[C@@]35CC[C@]12C (stereo partly drawn)
response, % of control [1]: 80%
Activity [2]: Active
IC50 [3]: 6.1 nM
Activity [4]: 70%
Activity [5]: 2.2
Papilloma incidence % [6]: 20%
level, % of control at 0.032 µM [7]: 13%
level, % of control at 0.32 µM [8]: 0%
level, % of control at 0.0032 µM [9]: 63.2%
level, % of control at 0.00032 µM [10]: 81%

CC(=O)O[C@@H]1CC[C@]23C[C@]24CC[C@]2(C)[C@@H]([C@H](C)CCC=C(C)C)CC[C@@]2(C)[C@@H]4CC[C@H]3C1(C)C
IC50 [3]: 10.2 nM
Activity [4]: 70%
Activity [5]: 1.6
level, % of control at 0.032 µM [7]: 33.2%
level, % of control at 0.32 µM [8]: 0%
level, % of control at 0.0032 µM [9]: 73.1%
level, % of control at 0.00032 µM [10]: 96%

C=C(CC[C@@H](C)[C@H]1CC[C@@]2(C)[C@@H]3CC[C@H]4[C@@H](C)[C@@H](O)CC[C@@]45C[C@@]35CC[C@]12C)C(C)C
IC50 [3]: 9.5 nM
Activity [4]: 70%
Activity [5]: 1.5
level, % of control at 0.032 µM [7]: 29.9%
level, % of control at 0.32 µM [8]: 0%
level, % of control at 0.0032 µM [9]: 72%
level, % of control at 0.00032 µM [10]: 95.1%

C=C(CC[C@@H](C)[C@H]1CC[C@@]2(C)[C@@H]3CC[C@H]4C(C)(C)[C@@H](O)CC[C@@]45C[C@@]35CC[C@]12C)C(C)C
IC50 [3]: 8.8 nM
Activity [4]: 70%
Activity [5]: 1.7
level, % of control at 0.032 µM [7]: 23.2%
level, % of control at 0.32 µM [8]: 0%
level, % of control at 0.0032 µM [9]: 68.1%
level, % of control at 0.00032 µM [10]: 91.4%

C=C(CC[C@@H](C)[C@H]1CC[C@@]2(C)[C@@H]3CC[C@H]4[C@H](C)[C@H](O)CC[C@@]45C[C@@]35CC[C@]12C)C(C)C
IC50 [3]: 9.4 nM
Activity [4]: 70%
Activity [5]: 1.6
level, % of control at 0.032 µM [7]: 30.5%
level, % of control at 0.32 µM [8]: 0%
level, % of control at 0.0032 µM [9]: 73.1%
level, % of control at 0.00032 µM [10]: 95.9%

CC(=O)[C@H]1CC[C@@]2(C)[C@@H]3CC[C@H]4C(C)(C)C(=O)CC[C@@]45C[C@@]35CC[C@]12C
IC50 [3]: 8.9 nM
Activity [4]: 70%
Activity [5]: 1.5
level, % of control at 0.032 µM [7]: 22.1%
level, % of control at 0.32 µM [8]: 0%
level, % of control at 0.0032 µM [9]: 70.3%
level, % of control at 0.00032 µM [10]: 94.6%

C=C(C)C(O)CC[C@@H](C)[C@H]1CC[C@@]2(C)[C@@H]3CC[C@H]4C(C)(C)C(=O)CC[C@@]45C[C@@]35CC[C@]12C (stereo partly drawn)
IC50 [3]: 8.6 nM
Activity [4]: 70%
Activity [5]: 2
level, % of control at 0.032 µM [7]: 21.1%
level, % of control at 0.32 µM [8]: 0%
level, % of control at 0.0032 µM [9]: 69.7%
level, % of control at 0.00032 µM [10]: 91.2%

C=C(C)C(=O)CC[C@@H](C)[C@H]1CC[C@@]2(C)[C@@H]3CC[C@H]4C(C)(C)[C@@H](O)CC[C@@]45C[C@@]35CC[C@]12C
IC50 [3]: 9.3 nM
Activity [4]: 70%
Activity [5]: 1.4
level, % of control at 0.032 µM [7]: 25.4%
level, % of control at 0.32 µM [8]: 1.5%
level, % of control at 0.0032 µM [9]: 73.1%
level, % of control at 0.00032 µM [10]: 97.8%

C=C(CC[C@@H](C)[C@H]1CC[C@@]2(C)[C@@H]3CC[C@H]4C(C)(C)[C@@H](OC(=O)/C=C/c5ccc(O)c(OC)c5)CC[C@@]45C[C@@]35CC[C@]12C)C(C)C
IC50 [3]: 15.8 nM
Activity [4]: 70%
Activity [5]: 1.8
level, % of control at 0.032 µM [7]: 54.7%
level, % of control at 0.32 µM [8]: 17.6%
level, % of control at 0.0032 µM [9]: 82%
level, % of control at 0.00032 µM [10]: 100%

C=C(C)[C@@H](C)CC[C@@H](C)[C@H]1CC[C@@]2(C)[C@@H]3CC[C@H]4[C@H](C)[C@H](O)CC[C@@]45C[C@@]35CC[C@]12C
IC50 [3]: 9.3 nM
Activity [4]: 70%
Activity [5]: 1.8
level, % of control at 0.032 µM [7]: 29.3%
level, % of control at 0.32 µM [8]: 0%
level, % of control at 0.0032 µM [9]: 71.5%
level, % of control at 0.00032 µM [10]: 94.5%

C=C(CC[C@@H](C)[C@H]1CC[C@@]2(C)[C@@H]3CC[C@H]4C[C@@H](O)CC[C@@]45C[C@@]35CC[C@]12C)C(C)C
IC50 [3]: 9.5 nM
Activity [4]: 70%
Activity [5]: 1.5
level, % of control at 0.032 µM [7]: 30.5%
level, % of control at 0.32 µM [8]: 0%
level, % of control at 0.0032 µM [9]: 72.7%
level, % of control at 0.00032 µM [10]: 95.8%

C=C(CC[C@@H](C)[C@H]1CC[C@@]2(C)[C@@H]3CC[C@H]4C(C)(C)C(=O)CC[C@@]45C[C@@]35CC[C@]12C)C(C)C
IC50 [3]: 9.2 nM
Activity [4]: 70%
Activity [5]: 1.9
level, % of control at 0.032 µM [7]: 26.4%
level, % of control at 0.32 µM [8]: 3.1%
level, % of control at 0.0032 µM [9]: 73.5%
level, % of control at 0.00032 µM [10]: 96.1%

CC(C)CCC[C@@H](C)[C@H]1CC[C@@]2(C)[C@@H]3CC[C@H]4C[C@@H](O)CC[C@@]45C[C@@]35CC[C@]12C [POLLINASTANOL]
IC50 [3]: 9.9 nM
Activity [4]: 70%
Activity [5]: 1.5
level, % of control at 0.032 µM [7]: 31.7%
level, % of control at 0.32 µM [8]: 0%
level, % of control at 0.0032 µM [9]: 73.1%
level, % of control at 0.00032 µM [10]: 95.9%

CC(C)CCC[C@@H](C)[C@@H]1CC[C@@]2(C)[C@@H]3CC[C@H]4C(C)(C)[C@@H](O)CC[C@@]45C[C@@]35CC[C@]12C
IC50 [3]: 9.4 nM
Activity [4]: 70%
Activity [5]: 1.6
level, % of control at 0.032 µM [7]: 30.8%
level, % of control at 0.32 µM [8]: 0%
level, % of control at 0.0032 µM [9]: 71.2%
level, % of control at 0.00032 µM [10]: 94.2%

CC(C)C(C)CC[C@@H](C)[C@H]1CC[C@@]2(C)[C@@H]3CC[C@H]4[C@H](C)[C@@H](O)CC[C@@]45C[C@@]35CC[C@]12C (stereo partly drawn)
IC50 [3]: 10 nM
Activity [4]: 70%
Activity [5]: 1.6
level, % of control at 0.032 µM [7]: 31.8%
level, % of control at 0.32 µM [8]: 0%
level, % of control at 0.0032 µM [9]: 73.4%
level, % of control at 0.00032 µM [10]: 96.8%
